Measurements as given in ChEMBL document CHEMBL1153722, “Design, synthesis, and characterization of peptide-based rab geranylgeranyl transferase inhibitors” (J Med Chem, 2009).
Square brackets hold non-standard residues; d marks the D form. Peptide text beside a SMILES is read from it. * marks the point of attachment. NMeY = CN[C@@H](Cc1ccc(O)cc1)C(=O)O; Hydrocinnamoyl = O=C(CCc1ccccc1)*; NMeF = CN[C@@H](Cc1ccccc1)C(=O)O; pNA = O=[N+]([O-])c1ccc(N*)cc1; Undecanoyl = CCCCCCCCCCC(=O)*; Lauroyl = CCCCCCCCCCCC(=O)*; Piperidide = C1CCN(*)CC1; Cbz = O=C(OCc1ccccc1)*; NHPh = c1ccc(N*)cc1; NHNH2 = NN*; NHOH = ON*

Species: Rattus norvegicus
Assay: Inhibition of rat recombinant Rab geranylgeranyltransferase at 100 uM in presence of canine Rab7 and rat REP1 NBD-FPP based continuous fluorimetric assay
How it was run: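 Continuous fluorometric assay in 96/384-well format: 3 μM Rab7, 3 μM REP1, 9 μM NBD-FPP and 400 nM RabGGTase, with or without inhibitor. […] IC50 was calculated from three independent measurements.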

Row | SMILES | inhibition
1 | O=C(N[C@@H](Cc1ccc(O)cc1)C(=O)N[C@@H](Cc1ccc(O)cc1)C(=O)N[C@@H](Cc1ccc(O)cc1)C(=O)Nc1nccs1)c1ccc(F)cc1F | 78%
2 | O=C(CCNC(=O)[C@H](Cc1c[nH]cn1)NC(=O)OCc1ccccc1)N[C@@H](Cc1ccc(O)cc1)C(=O)NCC(O)CO (some centres undefined) | 89%
3 | CC(C)C[C@H](NC(=O)[C@@H]1CCCN1C(=O)/C=C/c1ccccc1)C(=O)N[C@@H](Cc1ccccc1)C(=O)O | 80%
4 | O=C(CNC(=O)[C@@H]1CCCN1C(=O)/C=C/c1ccccc1)N[C@@H](Cc1ccccc1)C(=O)NC1CCCCC1 | 61%
5 | C=CCOC(=O)[C@H](Cc1cn(C(c2ccccc2)(c2ccccc2)c2ccccc2)cn1)NC(=O)[C@H](Cc1ccccc1)NC(=O)CNC(=O)c1coc(-c2ccccc2)n1 | 55%
6 | NC(=O)CC[C@H](NC(=O)[C@H](Cc1ccccc1)NC(=O)CNC(=O)CCc1ccccc1)C(N)=O (Hydrocinnamoyl-Gly-Phe-Gln-NH2) | 103%
7 | CN(C(=O)[C@H](Cc1cnc[nH]1)NC(=O)OCc1ccccc1)[C@@H](Cc1ccc(O)cc1)C(=O)N(C)[C@@H](Cc1ccccc1)C(=O)O (Cbz-His-[NMeY]-[NMeF]-OH) | 54%
8 | O=C(CNC(=O)[C@H](Cc1c[nH]cn1)NC(=O)OCc1ccccc1)N[C@@H](Cc1ccc(O)cc1)C(=O)O (Cbz-His-Gly-Tyr-OH) | 75%
9 | O=C(CNC(=O)[C@H](Cc1cn(C(c2ccccc2)(c2ccccc2)c2ccccc2)cn1)NC(=O)c1coc(-c2ccccc2)n1)N[C@@H](Cc1cn(C(c2ccccc2)(c2ccccc2)c2ccccc2)cn1)C(=O)O | 95%
10 | O=C(CNC(=O)[C@H](Cc1c[nH]cn1)NC(=O)OCc1ccccc1)N[C@@H](Cc1ccc(O)cc1)C(=O)NCCCn1ccnc1 | 85%
11 | CN(C(=O)[C@@H](Cc1c[nH]cn1)NC(=O)OCc1ccccc1)[C@@H](Cc1ccc(O)cc1)C(=O)N[C@@H](Cc1ccccc1)C(=O)O | 34%
12 | COc1ccc(C[C@@H](C(=O)N(C)[C@@H](Cc2ccccc2)C(=O)O)N(C)C(=O)[C@@H](Cc2ccc(O)cc2)NC(=O)CCc2ccccc2)cc1 | 46%
13 | CCCCCCCCCCC(=O)N[C@@H](Cc1c[nH]cn1)C(=O)N[C@@H](Cc1ccccc1)C(=O)N[C@@H](Cc1ccc(O)cc1)C(=O)Nc1ccccc1N | 34%
14 | CC(C)CCNC(=O)[C@H](CO)NC(=O)CNC(=O)[C@H](CO)NC(=O)/C=C/c1ccc(F)cc1 | 85%
15 | O=C(CNC(=O)c1csc(-c2ccc(C(F)(F)F)cc2)n1)N[C@@H](Cc1ccccc1)C(=O)N[C@@H](Cc1c[nH]cn1)C(=O)O | 137%
16 | O=C(/C=C/c1ccc(F)cc1)N[C@@H](CO)C(=O)N[C@@H](Cc1ccccc1)C(=O)N[C@@H](CO)C(=O)Nc1ccc(N2CCOCC2)cc1 | 79%
17 | COC(=O)COC(=O)[C@H](Cc1ccccc1)N(C)C(=O)[C@H](Cc1ccc(OC)cc1)N(C)C(=O)[C@@H](Cc1ccc(O)cc1)NC(=O)CCc1ccccc1 | 88%
18 | CCCCCCCCCCC(=O)N[C@@H](Cc1ccc(O)cc1)C(=O)N[C@@H](Cc1c[nH]cn1)C(=O)N[C@@H](Cc1ccc(O)cc1)C(=O)NOC(C)(C)C | 79%
19 | O=C(CCc1ccccc1)N[C@@H](CO)C(=O)NCC(=O)N[C@@H](CO)C(=O)Nc1ccccc1 (Hydrocinnamoyl-Ser-Gly-Ser-NHPh) | 93%
20 | O=C(N[C@@H](Cc1ccc(O)cc1)C(=O)N[C@@H](Cc1ccc(O)cc1)C(=O)N[C@@H](Cc1ccc(O)cc1)C(=O)O)OCc1ccccc1 | 51%

Row | SMILES | inhibition
21 | O=C(N[C@@H](Cc1ccc(O)cc1)C(=O)N[C@@H](Cc1ccc(O)cc1)C(=O)N[C@@H](Cc1ccc(O)cc1)C(=O)OCCCn1ccnc1)c1ccc(F)cc1F | 96%
22 | CCCCCCCCCCC(=O)N[C@@H](Cc1ccc(O)cc1)C(=O)N[C@@H](Cc1c[nH]cn1)C(=O)N[C@@H](Cc1c[nH]cn1)C(=O)Nc1ccccc1N | 87%
23 | CC(C)C[C@H](NC(=O)/C=C/c1ccccc1)C(=O)N[C@@H](Cc1ccccc1)C(=O)N[C@@H](Cc1ccccc1)C(=O)Nc1ccc([N+](=O)[O-])cc1Cl | 104%
24 | COC(=O)[C@H](CO)NC(=O)CNC(=O)[C@H](CO)NC(=O)/C=C/c1ccc(F)cc1 | 63%
25 | CCCCCCCCCCCC(=O)N[C@@H](Cc1c[nH]cn1)C(=O)N[C@@H](Cc1ccccc1)C(=O)N[C@@H](Cc1ccc(O)cc1)C(=O)NO (Lauroyl-His-Phe-Tyr-{NHOH}) | 89%
26 | CCCCCCCCCCCCCC(=O)N[C@@H](Cc1ccc(O)cc1)C(=O)N[C@@H](Cc1ccc(O)cc1)C(=O)N[C@@H](Cc1ccc(O)cc1)C(=O)Nc1ccc(N2CCOCC2)cc1 | 94%
27 | NC(=O)[C@H](CO)NC(=O)CNC(=O)[C@H](CO)NC(=O)CCc1ccccc1 (Hydrocinnamoyl-Ser-Gly-Ser-NH2) | 85%
28 | CCCCOC(=O)[C@H](Cc1ccc(O)cc1)NC(=O)CNC(=O)[C@H](Cc1ccc(O)cc1)NC(=O)c1ccc(F)cc1 | 76%
29 | CC(=O)Nc1cc(C(=O)N2CCC[C@H]2C(=O)N[C@@H](C(=O)N[C@@H](CCC(=O)O)C(=O)NC2CCCCC2)C(C)C)ccc1[N+](=O)[O-] | 117%
30 | NCCCCNC(=O)[C@H](Cc1ccc(O)cc1)NC(=O)[C@H](Cc1ccc(O)cc1)NC(=O)[C@H](Cc1ccc(O)cc1)NC(=O)c1ccc(F)cc1F | 61%
31 | O=C(CNC(=O)[C@H](Cc1ccc(O)cc1)NC(=O)c1ccc(F)cc1)N[C@@H](Cc1ccc(O)cc1)C(=O)NC1CCCCC1 | 74%
32 | O=C(CCc1ccccc1)N[C@@H](CO)C(=O)N[C@@H](Cc1ccccc1)C(=O)N[C@@H](CO)C(=O)N1CCCCC1 (Hydrocinnamoyl-Ser-Phe-Ser-Piperidide) | 62%
33 | O=C(CNC(=O)[C@H](Cc1ccc(O)cc1)NC(=O)c1coc(-c2ccccc2)n1)N[C@@H](Cc1ccccc1)C(=O)O | 65%
34 | CCCCCCCCCCCOc1ccc(C(=O)N[C@@H](Cc2ccc(O)cc2)C(=O)N[C@@H](Cc2ccc(O)cc2)C(=O)N[C@@H](Cc2ccc(O)cc2)C(N)=O)cc1 | 103%
35 | CCCCCCCCCCC(=O)N[C@@H](Cc1c[nH]cn1)C(=O)N[C@@H](Cc1c[nH]cn1)C(=O)N[C@@H](Cc1ccc(O)cc1)C(=O)OC (Undecanoyl-His-His-Tyr-OMe) | 64%
36 | O=C(N[C@@H](Cc1c[nH]cn1)C(=O)N[C@@H](Cc1ccc(O)cc1)C(=O)N[C@@H](Cc1ccccc1)C(=O)O)OCc1ccccc1OCc1ccccc1 | 15%
37 | CCCCCCCCCCCCCCCC(=O)N[C@@H](Cc1ccc(O)cc1)C(=O)N[C@@H](Cc1ccc(O)cc1)C(=O)N[C@@H](Cc1ccc(O)cc1)C(=O)OCCN | 110%
38 | CCCCCCCCCCC(=O)N[C@@H](CC1=NCN=C1)C(=O)N[C@@H](Cc1c[nH]cn1)C(=O)N[C@@H](Cc1ccc(O)cc1)C(=O)Nc1ccccc1N | 74%
39 | Cc1ccc(C(=O)OC[C@H](NC(=O)CNC(=O)[C@H](COC(=O)c2ccc(C)nc2)NC(=O)c2coc(-c3ccccc3)n2)C(=O)O)cn1 | 100%

More lines, now with the values ahead:

Row | inhibition | SMILES
40 | 88% | CC(C)C[C@H](NC(=O)[C@H](COC(C)(C)C)NC(=O)[C@H](Cc1ccccc1)NC(=O)CCc1ccccc1)C(=O)O
41 | 94% | NNC(=O)[C@H](CO)NC(=O)CNC(=O)[C@H](CO)NC(=O)CCc1ccccc1 (Hydrocinnamoyl-Ser-Gly-Ser-NHNH2)
42 | 93% | NNC(=O)[C@H](CCC(N)=O)NC(=O)[C@H](Cc1ccccc1)NC(=O)CNC(=O)CCc1ccccc1 (Hydrocinnamoyl-Gly-Phe-Gln-NHNH2)
43 | 44% | C[C@@H](NC(=O)CCc1ccccc1)C(=O)N[C@@H](Cc1ccccc1)C(=O)N[C@@H](CCC(N)=O)C(=O)NC1CCCCC1
44 | 57% | COC(=O)[C@H](CC(C)C)NC(=O)[C@H](COC(C)(C)C)NC(=O)[C@H](Cc1ccccc1)NC(=O)/C=C/c1ccc(F)cc1
45 | 94% | COC(=O)[C@H](CC(C)C)NC(=O)[C@H](CO)NC(=O)[C@H](Cc1ccccc1)NC(=O)c1ccc(-c2ccccc2)cc1
46 | 86% | C[C@@H](O)[C@H](NC(=O)/C=C/c1ccccc1)C(=O)N[C@@H](Cc1ccccc1)C(=O)N[C@@H](CCC(N)=O)C(=O)Nc1nccs1
47 | 86% | CC[C@H](C)[C@H](NC(=O)c1ccc(-c2ccccc2)cc1)C(=O)N[C@@H](C(=O)N[C@@H](CCC(N)=O)C(=O)OCCc1scnc1C)C(C)C
48 | 96% | C[C@H](NC(=O)[C@@H](NC(=O)c1ccc(-c2ccccc2)cc1)[C@@H](C)O)C(=O)N[C@@H](CCC(N)=O)C(=O)NNc1ccccc1
49 | 5% | C[C@H](NC(=O)CCc1ccccc1)C(=O)N[C@@H](Cc1ccccc1)C(=O)N[C@@H](CCC(N)=O)C(=O)NNc1ccccc1
50 | 88% | NC(=O)CC[C@H](NC(=O)[C@H](Cc1ccccc1)NC(=O)[C@H](CO)NC(=O)CCc1ccccc1)C(=O)Nc1ccc(F)cc1
51 | 93% | NC(=O)CC[C@H](NC(=O)[C@H](Cc1ccccc1)NC(=O)[C@H](CO)NC(=O)CCc1ccccc1)C(=O)Nc1ccc([N+](=O)[O-])cc1 (Hydrocinnamoyl-Ser-Phe-Gln-pNA)
52 | 77% | CC[C@H](C)[C@H](NC(=O)c1ccc(-c2ccccc2)cc1)C(=O)N[C@@H](C(=O)N[C@@H](CCC(N)=O)C(=O)O)C(C)C
53 | 92% | COC(=O)[C@H](CCC(N)=O)NC(=O)[C@H](Cc1ccccc1)NC(=O)CNC(=O)CCc1ccccc1 (Hydrocinnamoyl-Gly-Phe-Gln-OMe)
54 | 89% | C[C@H](NC(=O)[C@@H](NC(=O)c1ccc(-c2ccccc2)cc1)[C@@H](C)O)C(=O)N[C@@H](CCC(=O)O)C(=O)NN
55 | 102% | C=CCCCOC(=O)[C@H](CCC(N)=O)NC(=O)[C@H](Cc1ccccc1)NC(=O)[C@@H](NC(=O)/C=C/c1ccccc1)[C@@H](C)O
56 | 111% | C[C@@H](NC(=O)CCc1ccccc1)C(=O)N[C@@H](Cc1ccccc1)C(=O)N[C@@H](CCC(N)=O)C(=O)O
57 | 81% | CC(C)C[C@H](NC(=O)[C@H](COC(C)(C)C)NC(=O)[C@H](Cc1ccccc1)NC(=O)c1ccc(-c2ccccc2)cc1)C(=O)O
58 | 71% | CC(C)C[C@H](NC(=O)[C@H](CO)NC(=O)[C@H](Cc1ccccc1)NC(=O)/C=C/c1ccc(F)cc1)C(=O)O
59 | 101% | C[C@H](NC(=O)[C@@H](NC(=O)c1ccc(-c2ccccc2)cc1)[C@@H](C)O)C(=O)N[C@@H](CCC(=O)O)C(=O)OCCCCO
